30 compounds from PubChem BioAssay can be followed below.

A short description of experiment [1]: nonspecific flux increase, KCNQ1-free cells – parental CHO cells, counter-screen for KCNQ1 potentiator project (AID 493006). The note with it: parental CHO-K1 cells, FluxOR thallium flux, at 10 µM; stronger effect = higher value. Summed up: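 Assay system: Untransfected host CHO-K1 cells with FluxOR thallium dye | Probe or stimulus: Potassium/thallium depolarization pulse | Schedule: Overnight 37 °C plating, 90 min RT dye, 20 min compound | Detection: Kinetic thallium-flux fluorescence | Read-out: Max-minus-min fluorescence over baseline, percent of buffer-to-R-L3 span | Benchmarks: Low control buffer, high control R-L3 activator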

Experiment [2] has as its target Potassium voltage-gated channel subfamily KQT member 1 (Homo sapiens) (UniProt P51787). In words: enhancement of KCNQ1 channel thallium flux – FluxOR thallium flux, CHO cells, duplicates, confirmation (AID 493007;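 active = potentiation averaged over duplicate wells exceeding buffer-only control mean by more than 3 SD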;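 for outcome: cells depolarized by a potassium plus thallium sulfate stimulus after compound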). The note with it: KCNQ1 cell line, FluxOR thallium flux fluorescence, at 10 µM; stronger effect = higher value, % of reference activator effect, buffer zero. Summed up:
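Material: KCNQ1-expressing CHO cell line; Incubation: FluxOR dye loading 90 min, compound exposure 20 min, room temperature; Detection: FluxOR Tl+ flux fluorescence, 10 s baseline plus 110 s recording; Read-out: percent activation between buffer and R-L3 responses; Control set: buffer-only wells as 0% and R-L3 activator as 100%; Replication: duplicate wells per compound.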

The target in experiment [3] is Potassium voltage-gated channel subfamily KQT member 2 (Rattus norvegicus) (UniProt O88943). Put plainly: KCNQ2 thallium flux enhancement – KCNQ2-CHO-K1 cells, selectivity assay for KCNQ1 potentiator project (AID 493009;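 active = mean duplicate potentiation above the buffer control mean plus 5 SD of buffer wells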;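 note: assay conditions were tuned for KCNQ1 rather than KCNQ2 modulators; signal is max minus min fluorescence divided by baseline after thallium stimulus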). The note with it: FluxOR thallium flux fluorescence, at 10 µM; stronger effect = higher value, scaled: buffer 0, activator control 100.
In experiment [4] the target is Potassium voltage-gated channel subfamily KQT member 1 (Homo sapiens) (UniProt P51787). Put plainly: KCNQ1 activators by electrophysiology – IonWorks patch clamp, KCNQ1-CHO cells, orthogonal assay for KCNQ1 potentiator project, confirmation (AID 493184;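 active = current rise at least 3 SD above the untreated control mean in each of two repeat wells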). The note with it: automated patch clamp current, at 10 µM; stronger effect = higher value. Put shortly: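 assay system = KCNQ1-expressing CHO cells | medium = external bath solution at pH 7.4 | probe or stimulus = 2,000 ms depolarization, -90 to +40 mV | compound dosing = 10 µM final, single point | measured by = automated voltage clamp, amphotericin B perforated patch | measure = percent current increase versus pre-compound level | replication = duplicates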

The source made the active and inactive calls.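 Rule for the calls, unless noted: active = duplicate-averaged activation above buffer control mean plus 5 SD of those controls; inactive = the rest.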

Potassium voltage-gated channel subfamily KQT member 1 (Homo sapiens), sequence (P51787 whole entry, looked up): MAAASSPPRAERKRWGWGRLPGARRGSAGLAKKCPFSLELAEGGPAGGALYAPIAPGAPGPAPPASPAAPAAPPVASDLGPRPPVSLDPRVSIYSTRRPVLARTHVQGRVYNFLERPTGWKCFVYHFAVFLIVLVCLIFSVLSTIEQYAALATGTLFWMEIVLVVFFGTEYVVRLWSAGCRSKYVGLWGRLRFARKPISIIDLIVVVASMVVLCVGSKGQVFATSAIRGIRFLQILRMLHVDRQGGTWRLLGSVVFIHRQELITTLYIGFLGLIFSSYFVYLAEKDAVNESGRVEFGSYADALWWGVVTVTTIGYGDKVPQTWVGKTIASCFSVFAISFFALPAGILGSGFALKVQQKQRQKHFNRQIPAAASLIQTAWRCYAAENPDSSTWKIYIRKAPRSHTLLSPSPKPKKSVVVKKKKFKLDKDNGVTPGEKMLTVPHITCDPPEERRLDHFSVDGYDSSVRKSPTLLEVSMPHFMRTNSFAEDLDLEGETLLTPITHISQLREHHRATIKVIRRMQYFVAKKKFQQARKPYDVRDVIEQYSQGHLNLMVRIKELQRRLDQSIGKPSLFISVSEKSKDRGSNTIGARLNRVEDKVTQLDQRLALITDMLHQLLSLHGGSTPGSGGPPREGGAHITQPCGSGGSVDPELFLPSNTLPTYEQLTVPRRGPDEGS
Potassium voltage-gated channel subfamily KQT member 2 (Rattus norvegicus), sequence (O88943 whole entry, looked up): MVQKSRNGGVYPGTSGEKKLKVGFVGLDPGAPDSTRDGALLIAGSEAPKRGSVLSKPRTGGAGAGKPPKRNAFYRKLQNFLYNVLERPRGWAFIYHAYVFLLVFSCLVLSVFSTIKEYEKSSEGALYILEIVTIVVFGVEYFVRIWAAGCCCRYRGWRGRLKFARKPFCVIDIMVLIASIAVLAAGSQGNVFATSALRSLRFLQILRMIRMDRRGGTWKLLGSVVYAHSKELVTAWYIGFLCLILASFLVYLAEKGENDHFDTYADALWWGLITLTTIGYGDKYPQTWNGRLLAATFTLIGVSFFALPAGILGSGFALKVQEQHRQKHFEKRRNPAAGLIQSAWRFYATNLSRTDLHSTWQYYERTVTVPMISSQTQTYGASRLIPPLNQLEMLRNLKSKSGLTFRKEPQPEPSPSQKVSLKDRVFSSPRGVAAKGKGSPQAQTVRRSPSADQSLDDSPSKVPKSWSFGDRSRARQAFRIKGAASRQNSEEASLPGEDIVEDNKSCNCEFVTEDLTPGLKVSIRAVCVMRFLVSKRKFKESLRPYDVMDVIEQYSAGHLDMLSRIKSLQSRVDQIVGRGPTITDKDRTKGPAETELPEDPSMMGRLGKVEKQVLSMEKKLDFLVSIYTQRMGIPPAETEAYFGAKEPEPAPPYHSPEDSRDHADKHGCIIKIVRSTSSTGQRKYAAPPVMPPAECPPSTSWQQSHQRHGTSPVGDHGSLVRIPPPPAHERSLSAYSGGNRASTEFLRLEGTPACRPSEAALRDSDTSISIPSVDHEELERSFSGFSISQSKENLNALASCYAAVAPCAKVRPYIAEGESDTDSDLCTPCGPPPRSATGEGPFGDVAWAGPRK

`CCc1ccc(C2c3[nH]c4ccccc4c3CCN2C(=O)CNC(N)=O)cc1` (stereo not given): the result in experiment [1] and in experiment [4] was inactive. Further, the potentiation in experiment [2] was 31% (active); in experiment [3] it was 156% (active).
Take `CSc1nnc(-c2ccccc2)o1`: the result in experiment [1], in experiment [2], in experiment [3] and in experiment [4] was inactive.
Regarding `CN(C)c1nc(=Nc2cccc(Cl)c2)ss1`, the activation in experiment [1] is 312% (active). Further, the values for the potentiation in experiment [2] and in experiment [3] were 119% (active) and 273% (active), respectively. In addition, the outcome in experiment [4] was inactive.
`O=C(NC(=S)N1CCN(c2ccc([N+](=O)[O-])cc2Cl)CC1)c1ccco1`: the outcome in experiment [1], in experiment [2], in experiment [3] and in experiment [4] was inactive.
Turning to `Cc1ccc(S(=O)(=O)N(C)c2nc3ccccc3[nH]c2=S)cc1`, the result in experiment [1] and in experiment [4] was inactive. For the same compound, the potentiation was 42.5% (active) in experiment [2] and 197% (active) in experiment [3].
`O=C(c1cccc(-c2ccccc2F)c1)N1CC[C@@H](N2CCC(O)CC2)[C@H](O)C1`: the outcome in experiment [1], in experiment [2], in experiment [3] and in experiment [4] was inactive.
Take `O=C(Nc1ccccc1)C1=C(c2ccccc2)S(=O)(=O)CCS1(=O)=O`: the outcome in experiment [1], in experiment [2], in experiment [3] and in experiment [4] was inactive.
As for `COCCN(C(=O)COC(=O)/C=C/c1cccs1)c1c(N)n(Cc2ccccc2)c(=O)[nH]c1=O`, the outcome in experiment [1], in experiment [2], in experiment [3] and in experiment [4] was inactive.
As for `N#Cc1ccccc1NS(=O)(=O)c1cc2c3c(c1)CCC(=O)N3CCC2`, the result in experiment [1], in experiment [2], in experiment [3] and in experiment [4] was inactive.
On to `COc1cccc(N(C(=O)Cn2nnc(-c3ccc(C)o3)n2)C(C(=O)NC2CCCC2)c2ccncc2)c1` (stereo not given), for which the result in experiment [1], in experiment [2], in experiment [3] and in experiment [4] was inactive.
As for `CCOC(=O)Cc1csc(NC(=S)NC(=O)c2ccc(F)cc2)n1`, the outcome in experiment [1], in experiment [2], in experiment [3] and in experiment [4] was inactive.
As to `C/C(=N/NC(=S)Nc1cccc(C)c1)c1cccc([N+](=O)[O-])c1`, the result in experiment [1], in experiment [3] and in experiment [4] was inactive. Moreover, the potentiation in experiment [2] is 44.5% (active).
For the compound `CC1=CC(=O)C=C(C)C1=NOS(=O)(=O)c1ccccc1`, the outcome in experiment [1], in experiment [2], in experiment [3] and in experiment [4] was inactive.
Consider `C=CCOc1ccc(/C=C2\SC(=S)N(NS(=O)(=O)c3ccc(C)cc3)C2=O)cc1`, for which the activation in experiment [1] is 447% (active). In addition, the values for the potentiation in experiment [2] and in experiment [3] were 444% (active) and 852% (active), respectively. The result in experiment [4] was inactive.
Regarding `Cc1[nH]c(-c2ccccn2)nc(=S)c1Cl`, the activation in experiment [1] is 244% (active). Besides, the potentiation in experiment [2] was 106% (active); in experiment [3], 262% (active). For the same compound, the outcome in experiment [4] was inactive.
`O=C(NC(=S)Nc1ccccc1N1CCOCC1)c1sc2ccccc2c1Cl`: the result in experiment [1], in experiment [3] and in experiment [4] was inactive. Moreover, the potentiation in experiment [2] is 34% (active).
As for `CC(=O)Nc1nc2c(F)cccc2s1`, the outcome in experiment [1], in experiment [2], in experiment [3] and in experiment [4] was inactive.
With `COc1ccc(NC(=O)CCCSc2nc(-c3ccco3)cc(C(F)(F)F)n2)cc1OC`, the outcome in experiment [1], in experiment [2], in experiment [3] and in experiment [4] was inactive.
Consider `N#C/C(=C\c1ccc(-c2ccccc2Cl)o1)C(=O)Nc1nc2ccccc2s1`, for which the result in experiment [1], in experiment [2], in experiment [3] and in experiment [4] was inactive.
As for `CCOC(=O)C(C)Oc1cccc2c(=O)n(CC(=O)NCc3ccc4c(c3)OCO4)ccc12` (stereo not given), the result in experiment [1], in experiment [2], in experiment [3] and in experiment [4] was inactive.
In the case of `COc1cc(OC)cc(C(=O)NC(=S)N(Cc2ccccc2)C(C)C)c1`, the activation in experiment [1] is 294% (active). The results for the potentiation in experiment [2] and in experiment [3] were 150% (active) and 380% (active), respectively. The result in experiment [4] was inactive.
As for `CC(C)C(=O)Nc1c(O)c2ccccc2[nH]c1=O`, the result in experiment [1], in experiment [2], in experiment [3] and in experiment [4] was inactive.
Turning to `CN(C)CCNC(=O)c1ccc2c(=O)n(Cc3ccc(Cl)cc3)c(=S)[nH]c2c1`, the result in experiment [1] and in experiment [4] was inactive. Further, the potentiation in experiment [2] was 25% (active); in experiment [3], 149% (active).
As for `COC(=O)c1cnn(-c2ccc(Cl)cc2)c1/C=N/NC(N)=S`, the outcome in experiment [1], in experiment [2], in experiment [3] and in experiment [4] was inactive.
Regarding `CCN1C(=O)/C(=C/c2ccc(C)s2)NC1=S`, the activation in experiment [1] is 208% (active). The results for the potentiation in experiment [2] and in experiment [3] were 57.5% (active) and 258% (active), respectively. In experiment [4], the result was inactive.
Take `CC(C)(C)C(=O)NC(=S)NNC(=O)c1ccc(Cl)cc1Cl`: the result in experiment [1] and in experiment [4] was inactive. Further, the potentiation in experiment [2] is 52% (active); in experiment [3] it was 171% (active).
`COc1ccc(-n2nc3c(c2NC(=O)c2ccc4c(c2)OCO4)CS(=O)(=O)C3)cc1`: in experiment [1], the activation was 224% (active). For the same compound, the figures for the potentiation in experiment [2] and in experiment [3] were 75.5% (active) and 206% (active), respectively. Besides, the outcome in experiment [4] was inactive.
As for `O=C(NNC(=O)c1ccc2ccccc2c1O)c1cccs1`, the outcome in experiment [1], in experiment [2], in experiment [3] and in experiment [4] was inactive.
`COc1cc2c(cc1OC)C(C)N(C(=S)NC(=O)c1ccccc1)CC2` (stereo not given): in experiment [1], the activation is 141% (active). The result in experiment [2], in experiment [3] and in experiment [4] was inactive.
Consider `Cc1ccc2cc3cc(C(=O)NC4CC4)oc3nc2c1`, for which the outcome in experiment [1], in experiment [2], in experiment [3] and in experiment [4] was inactive.
